Measured values reported in ChEMBL document CHEMBL3779860, “A Designed Tryptophan- and Lysine/Arginine-Rich Antimicrobial Peptide with Therapeutic Potential for Clinical Antibiotic-Resistant Candida albicans Vaginitis” (J Med Chem, 2016).
The source made the active and inactive calls. The calls are words filed in the database; no cut-off is given here.

How the values were obtained:
Candida albicans [1] = assay: Antimicrobial activity against antibiotic resistant Candida albicans clinical isolate 08032815 compound treated in PBS solution measured after 36 hrs by disc diffusion method; type: functional; details: isolate 08032815, 36 h
In short: (§1)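 Salt-tolerance test: peptide at 2 mg/mL was prepared in sterile ddH2O, in 150 mM NaCl, or in PBS (150 mM NaCl, 2.7 mM KCl, 1.5 mM KH2PO4, 8 mM K2HPO4, pH 7.2). Anti-C. albicans activity was then assessed by inhibition zone on Sabouraud medium with 0.7% agar.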

Candida albicans [2] = assay: Antimicrobial activity against antibiotic resistant Candida albicans clinical isolate 08032815 compound treated in double distilled water measured after 36 hrs by disc diffusion method; type: functional; details: isolate 08032815, 36 h; in short: as §1
Candida albicans [3] = assay: Antimicrobial activity against antibiotic resistant Candida albicans after 6 hrs by disc diffusion method in presence of human plasma; type: functional, organism-based
In short: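 Peptide mixed with human plasma (final concentration 100 µM) at 37°C for up to 24 h. 10 µL aliquots were applied to C. albicans in Sabouraud medium with 0.7% agar. Inhibition zone diameters were read after 36 h.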

Candida albicans [4] = assay: Antimicrobial activity against antibiotic resistant Candida albicans clinical isolate 08032821 compound treated in double distilled water measured after 36 hrs by disc diffusion method; type: functional; details: isolate 08032821, 36 h; in short: as §1
Candida albicans [5] = assay: Antimicrobial activity against antibiotic resistant Candida albicans clinical isolate 08030102 after 16 hrs by broth dilution method; type: functional; details: isolate 08030102, 16 h
In short: (§2)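 Broth microdilution in Sabouraud liquid medium. Samples are stocks in 0.9% NaCl, 10 µL added to 90 µL broth plus 100 µL of 2 × 10^5 CFU/mL yeast suspension. Incubated 16 h at 28°C, growth read by A600. MIC is the lowest concentration completely inhibiting growth; mean of three independent experiments.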

Candida albicans [6] = assay: Antimicrobial activity against Candida albicans ATCC 2002 assessed as inhibition of yeast growth after 16 hrs by broth dilution method; type: functional; details: ATCC 2002, 16 h; in short: as §2
Bacillus subtilis = assay: Antimicrobial activity against Bacillus subtilis assessed as inhibition of […] growth after 16 hrs by broth dilution method; type: functional
In short: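 Broth dilution in LB broth; 100 µL of 2 × 10^5 CFU/mL bacterial suspension plus 10 µL sample (stock series in 0.9% NaCl) in 90 µL broth, 37°C for 16 h. Growth read as A600; MIC is the lowest concentration completely inhibiting growth. Mean of three independent experiments run in duplicate.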

Candida albicans [7] = assay: Antimicrobial activity against antibiotic resistant Candida albicans clinical isolate 08030809 assessed as clone count at MIC after 3 hrs by colony counting assay (reference value: 3687 +/- 543 CFU); type: functional
Candida albicans [8] = assay: Antimicrobial activity against antibiotic resistant Candida albicans clinical isolate 08030809 assessed as clone count at MIC after 12 hrs by colony counting assay (reference value: 54153 +/- 8769 CFU); type: functional
Candida albicans [9] = assay: Antimicrobial activity against antibiotic resistant Candida albicans clinical isolate 08030809 assessed as clone count at 10 times MIC after 6 hrs by colony counting assay (reference value: 14536 +/- 2467 CFU); type: functional
Candida albicans [10] = assay: Antimicrobial activity against antibiotic resistant Candida albicans clinical isolate 08030809 assessed as clone count at MIC after 30 mins by colony counting assay (reference value: 156 +/- 16 CFU); type: functional
Mus musculus [11] = assay: Antiinflammatory activity in antibiotic resistant Candida albicans clinical isolate 08030809 induced mouse vaginitis model assessed as reduction in IL-6 secretion in vaginal tissue administered as intravaginal instillation measured on day 10 by ELISA; type: functional, organism-based; details: Vagina
In short: (§3)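 Same estradiol-primed mouse model, infected intravaginally with C. albicans 08030809 and treated by intravaginal instillation (20 µL/mouse). Vaginal canals excised on day 10 of treatment and homogenised in 0.9% NaCl. Supernatant taken after 2,000 g for 15 min. TNF-α, IL-6, IL-1β and IL-10 measured by ELISA. Mean ± SE of three independent experiments; unpaired t-test versus vehicle.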

Candida albicans [12] = assay: Antimicrobial activity against antibiotic resistant Candida albicans clinical isolate 08030809 assessed as clone count at 10 times MIC after 1 min by colony counting assay (reference value: 62 +/- 7 CFU); type: functional
Candida albicans [13] = assay: Antimicrobial activity against antibiotic resistant Candida albicans clinical isolate 08030809 assessed as clone count at 10 times MIC after 30 mins by colony counting assay (reference value: 156 +/- 16 CFU); type: functional
Mus musculus [14] = assay: Antiinflammatory activity in antibiotic resistant Candida albicans clinical isolate 08030809 induced mouse vaginitis model assessed as microabscess number in vaginal tissue at 50 ug administered as intravaginal instillation measured on day 6 by hematoxylin-eosin staining based microscopic method (reference value: 61); type: functional, Vagina
In short: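 Mice given weekly subcutaneous estradiol valerate (0.5 mg in 0.1 mL vegetable oil) 72 h before infection. Infected intravaginally with 20 µL of 10^7 CFU/mL C. albicans 08030809. Intravaginal instillation of 20 µL daily for 16 days. Vaginal canals excised after lavage, formalin-fixed, paraffin-embedded, HE-stained. Microabscesses counted per high-power field over 6 fields per section, three independent experiments.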

Mus musculus [15] = assay: Antiinflammatory activity in antibiotic resistant Candida albicans clinical isolate 08030809 induced mouse vaginitis model assessed as reduction in TNF-alpha secretion in vaginal tissue at 20 ug administered as intravaginal instillation measured on day 10 by ELISA; type: functional, Vagina; in short: as §3
Mus musculus [16] = assay: Antiinflammatory activity in antibiotic resistant Candida albicans clinical isolate 08030809 induced mouse vaginitis model assessed as reduction in TNF-alpha secretion in vaginal tissue at 50 ug administered as intravaginal instillation measured on day 10 by ELISA; type: functional, Vagina; in short: as §3
Mus musculus [17] = assay: Antiinflammatory activity in antibiotic resistant Candida albicans clinical isolate 08030809 induced mouse vaginitis model assessed as reduction in IL-1beta secretion in vaginal tissue at 50 ug administered as intravaginal instillation measured on day 10 by ELISA; type: functional, Vagina; in short: as §3
Mus musculus [18] = assay: Antiinflammatory activity in antibiotic resistant Candida albicans clinical isolate 08030809 induced mouse vaginitis model assessed as reduction in IL-10 secretion in vaginal tissue at 50 ug administered as intravaginal instillation measured on day 10 by ELISA; type: functional, Vagina; in short: as §3
Candida albicans [19] = assay: Antimicrobial activity against antibiotic resistant Candida albicans clinical isolate 08030809 in mouse vaginitis model assessed as colony count in lavage liquid of vagina at 50 ug administered as intravaginal instillation measured on day 16; type: functional
Candida albicans [20] = assay: Antimicrobial activity against antibiotic resistant Candida albicans clinical isolate 08030809 in mouse vaginitis model assessed as decrease in colony count in lavage liquid of vagina at 20 ug administered as intravaginal instillation measured on day 16; type: functional
Candida albicans [21] = assay: Antimicrobial activity against antibiotic resistant Candida albicans clinical isolate 08030809 in mouse vaginitis model assessed as decrease in colony count in lavage liquid of vagina at 20 ug administered as intravaginal instillation measured on day 11; type: functional
Candida albicans [22] = assay: Antimicrobial activity against antibiotic resistant Candida albicans clinical isolate 08030809 in mouse vaginitis model assessed as decrease in colony count in lavage liquid of vagina at 50 ug administered as intravaginal instillation measured on day 11; type: functional
Candida albicans [23] = assay: Antimicrobial activity against antibiotic resistant Candida albicans clinical isolate 08030809 in mouse vaginitis model assessed as decrease in colony count in lavage liquid of vagina at 50 ug measured on day 1; type: functional

In the case of H-VKRWKKWRWKWKKWV-NH2, the MIC (Candida albicans [1]) is reported as 2.79 µg/mL, the MIC (Candida albicans [2]) is reported as 2.79 µg/mL and the Activity (Candida albicans [3]) is reported as “Active”. It also gave an MIC (Candida albicans [4]) of 2.65 µg/mL, an MIC (Candida albicans [5]) of 3.13 µg/mL and an MIC (Candida albicans [6]) of 0.59 µg/mL. For the same substance, the MIC (Bacillus subtilis) was 1.17 µg/mL, the Activity (Candida albicans [7]) was 0 CFU and the Activity (Candida albicans [8]) was 0 CFU. The Activity (Candida albicans [9]) was 0 CFU, the Activity (Candida albicans [10]) was 0 CFU and the Activity (Mus musculus [11]) was “Dose-dependent effect”. For the same substance, the Activity (Candida albicans [12]) was 6 CFU, the Activity (Candida albicans [13]) was 0 CFU and the Activity (Mus musculus [14]) was 7. The “inhibition (INH)” value (Mus musculus [15]) was 32%, the “inhibition (INH)” value (Mus musculus [16]) was 53% and the “inhibition (INH)” value (Mus musculus [17]) was 63%. For the same substance, the “inhibition (INH)” value (Mus musculus [18]) was 45%, the Activity (Candida albicans [19]) was 2.9 ×10³ CFU/ml and the “inhibition (INH)” value (Candida albicans [20]) was 71%. For the same substance, the “inhibition (INH)” value (Candida albicans [21]) was 37%, the “inhibition (INH)” value (Candida albicans [22]) was 66% and the “inhibition (INH)” value (Candida albicans [23]) was 28%.
